What all share (format): cell-based
The nature of data set [1]: Cytotoxicity against human Raji cells assessed as cell viability at 1000 molar ratio after 48 hrs by trypan blue assay. Conditions: read-out: Activity. A digest of the protocol:
(§1)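 Raji cells were treated together with TPA (32 pmol), n-butyrate and test substance in 0.25% phosphate buffer solution (pH 7.2). Dose is expressed as molar ratio to TPA. After 48 h, cells were stained with Trypan Blue and surviving cells were counted to give viability %.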

Data set [2] has as its system Raji. Put plainly: Inhibition of TPA-induced EBV-early antigen activation in human Raji cells assessed as EA activation at 100 molar ratio after 48 hrs relative to TPA. To be noted: human gammaherpesvirus 4. In short, it runs like this: (§2)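 EBV early antigen activation was induced in Raji cells with TPA (32 pmol) and n-butyrate. Test substance was dosed as a molar ratio to TPA in 0.25% phosphate buffer (pH 7.2) for 48 h. Activation is expressed as % of the TPA-only positive control (=100), reported as mean ± SD.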

The test system of data set [3] is Raji. Put plainly: Inhibition of TPA-induced EBV-early antigen activation in human Raji cells assessed as EA activation at 10 molar ratio after 48 hrs relative to TPA. Conditions: human gammaherpesvirus 4. A digest of the protocol:
as §2

The subject of data set [4] is Raji. Put plainly: Inhibition of TPA-induced EBV-early antigen activation in human Raji cells assessed as EA activation at 500 molar ratio after 48 hrs relative to TPA. Conditions: human gammaherpesvirus 4. A digest of the protocol:
as §2

For data set [5], the system named is Raji. Put plainly: Inhibition of TPA-induced EBV-early antigen activation in human Raji cells assessed as EA activation at 1000 molar ratio after 48 hrs relative to TPA. Conditions: human gammaherpesvirus 4. A digest of the protocol: as §2
Data set [6] in a line: Cytotoxicity against human Raji cells assessed as cell viability at 100 molar ratio after 48 hrs by trypan blue assay. To be noted: read-out: Activity. In short, it runs like this: as §1

Turning to `O=C(O)C1=CO[C@@H](O[C@@H]2O[C@H](CO)[C@@H](O)[C@H](O)[C@H]2O)[C@@H]2C(CO)=CC[C@H]12` [GENIPOSIDIC ACID], in data set [1], the viability at 48 h, 1000 molar ratio turned out to be 80%. In addition, the EA activation relative to TPA control in the data set with Raji [2] stood at 91.8%. Further, the EBV-EA activation (% of TPA control) in the data set on Raji [3] came to 100%. Further, the EA activation (% of TPA control) with Raji [4] turned out to be 80.5%. Moreover, the EA activation (% of TPA-only control) in the data set on Raji [5] is 34.8%.
On the same counts, the results for `COC(=O)C1=CO[C@@H](O[C@@H]2O[C@H](CO)[C@@H](O)[C@H](O)[C@H]2O)[C@H]2[C@@H]1C=C[C@@]2(O)CO` [GARDENOSIDE] are 80%, 100%, 100%, 100% and 92.6%.
With `COC(=O)C1=CO[C@@H](O[C@@H]2O[C@H](CO)[C@@H](O)[C@H](O)[C@H]2O)[C@@H]2C(CO)=CC[C@H]12` [GENIPOSIDE], in data set [1], the viability at 48 h, 1000 molar ratio was 80%. Also, in the data set with Raji [2], the EA activation relative to TPA control turned out to be 100%. Besides, the EBV-EA activation (% of TPA control) with Raji [3] worked out at 100%. For the same compound, the EA activation (% of TPA control) in the data set on Raji [4] amounted to 91%. The EA activation (% of TPA-only control) in the data set with Raji [5] was found to be 62.4%.
For the compound `O=CC1=CO[C@@H](O[C@@H]2O[C@H](CO)[C@@H](O)[C@H](O)[C@H]2O)[C@@H]2C(CO)=CC[C@H]12` [TARENNOSIDE], the viability at 48 h, 1000 molar ratio in data set [1] is 80%. In the data set on Raji [2], the EA activation relative to TPA control was determined as 88.1%. Besides, the EBV-EA activation (% of TPA control) in the data set with Raji [3] is 100%. In the data set with Raji [4], the EA activation (% of TPA control) turned out to be 72.8%. The EA activation (% of TPA-only control) in the data set with Raji [5] was found to be 30.5%.
Take `CC1=C(/C=C/C(C)=C/C=C/C(C)=C/C(=O)O)C(C)(C)CCC1` [TRETINOIN]: in data set [1], the viability at 48 h, 1000 molar ratio came out at 10%. Further, the EA activation relative to TPA control with Raji [2] was determined as 67%. Also, the viability at 48 h, 100 molar ratio in data set [6] is 40%. Also, in the data set with Raji [5], the EA activation (% of TPA-only control) came out at 30%.
For the compound `COC(=O)C1=CO[C@@H](O)[C@@H]2C(CO)=CC[C@H]12` [GENIPIN], the viability at 48 h, 1000 molar ratio in data set [1] came out at 80%. Further, in the data set with Raji [2], the EA activation relative to TPA control worked out at 64.2%. Further, the EBV-EA activation (% of TPA control) in the data set with Raji [3] stood at 100%. Further, the EA activation (% of TPA control) in the data set with Raji [4] was found to be 44.2%. Besides, the EA activation (% of TPA-only control) in the data set on Raji [5] was found to be 11.5%.

These data come from ChEMBL document CHEMBL1150208, “Production of anti-tumor-promoting iridoid glucosides in Genipa americana and its cell cultures” (J Nat Prod, 1991).
